Calls of active or inactive are those of the source. The calls are words filed in the database; no cut-off is given here.

In general, IC50 refers to the point on the concentration scale where inhibition reaches its midpoint. Broadly, the Inhibition is the share of the control response that was lost under treatment. High values mean a strong effect, low ones a weak effect. The term inhibition denotes the change of the read-out against control, counted positive when it falls. As usually defined, the GI50 is the concentration that inhibits growth by half.

The test system of one assay is MCF7. The assay can be described thus: Induction of tubulin hyperacetylation in human MCF7 cells at 10 uM by Western blot. The class given is functional, cell-based. The method, boiled down: (§1)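 MCF-7 cells seeded at 500000/well, treated 24 h later with compound or DMSO for 8 h at 37 °C. PBS-washed cells lysed in Tris-HCl pH 7.5, EDTA, NaCl, 0.5% NP-40 plus protease inhibitors. Protein quantified by BCA before Western blotting.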
(In western blotting, separated proteins are transferred to a membrane and probed.)
As to `O=C(CCCCCCC(=O)Nc1ccccc1)NO`, the outcome was Active.

Regarding `NC(=O)[C@H]1CCCCc2c1[nH]c1ccc(Cl)cc21`, the outcome was Active.

The target of a further assay is T1, NAD-dependent protein deacetylase sirtuin-2 (Homo sapiens, UniProt Q8IXJ6).
T1 sequence (Q8IXJ6 whole entry): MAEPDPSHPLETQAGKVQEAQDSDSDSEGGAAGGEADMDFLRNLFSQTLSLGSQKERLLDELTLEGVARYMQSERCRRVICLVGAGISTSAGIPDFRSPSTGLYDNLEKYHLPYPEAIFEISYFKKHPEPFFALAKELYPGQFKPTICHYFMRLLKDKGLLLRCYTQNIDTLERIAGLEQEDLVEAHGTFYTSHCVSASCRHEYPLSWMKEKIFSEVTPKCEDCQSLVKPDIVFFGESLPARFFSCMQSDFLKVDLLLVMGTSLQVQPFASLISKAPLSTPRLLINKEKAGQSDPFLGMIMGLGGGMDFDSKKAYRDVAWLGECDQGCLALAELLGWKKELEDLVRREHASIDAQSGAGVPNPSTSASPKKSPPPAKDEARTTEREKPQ
The experiment in a line: Inhibition of human recombinant Sirt2 expressed in Escherichia coli BL21 by fluorescent deacetylase assay.
With `Cc1ccc(C2CC(=O)Oc3ccc4cc(Br)ccc4c32)cc1Cl` (stereo not drawn), the IC50 amounted to 2.3 µM.

For `Cc1ccc([C@H]2CC(=O)Oc3ccc4cc(C)ccc4c32)cc1`, the IC50 worked out at 1 µM.

As to `O=C1CC(c2ccccc2)c2c(ccc3cc(Br)ccc23)O1` (stereo not drawn), the IC50 stood at 5.2 µM.

`Cc1ccc2c3c(ccc2c1)OC(=O)CC3c1ccc(C)c(F)c1` (stereo not drawn): the IC50 came out at 3.4 µM.

For the molecule `Cc1ccc(C2CC(=O)Oc3ccc4cc(C)ccc4c32)cc1` (stereo not drawn), the IC50 came to 1.5 µM.

As for `Cc1ccc2c3c(ccc2c1)OC(=O)CC3c1cccc(C#N)c1` (stereo not drawn), the IC50 was determined as 3.1 µM.

`O=C1CC(c2cccc(F)c2)c2c(ccc3cc(Br)ccc23)O1` (stereo not drawn): the IC50 was found to be 3.2 µM.

As for `Cc1ccc2c3c(ccc2c1)OC(=O)CC3c1cccc(C(N)=O)c1` (stereo not drawn), the IC50 was determined as 20 µM.

As to `O=C1CC(c2cccc(Br)c2)c2c(ccc3cc(Br)ccc23)O1` (stereo not drawn), the IC50 was 10.1 µM.

As to `Cc1ccc(C2CC(=O)Oc3ccc4cc(Br)ccc4c32)cc1` (stereo not drawn), the IC50 stood at 1.5 µM.

For the molecule `COc1cccc(C2CC(=O)Oc3ccc4cc(Br)ccc4c32)c1` (stereo not drawn), the IC50 came out at 2.3 µM.

Consider `O=C1CC(c2ccc(F)c(F)c2)c2c(ccc3cc(Br)ccc23)O1` (stereo not drawn), for which the IC50 came out at 19.7 µM.

For the molecule `O=C1CC(c2ccccc2)c2c(ccc3cc(Br)ccc23)N1` (stereo not drawn), the 50% inhibitory concentration (IC50) was 6.4 µM.

Regarding `COc1ccc(C2CC(=O)Oc3ccc4cc(Br)ccc4c32)cc1` (stereo not drawn), the IC50 is 5.4 µM.

For the molecule `Cc1cccc(C2CC(=O)Oc3ccc4cc(C)ccc4c32)c1` (stereo not drawn), the IC50 amounted to 4.4 µM.

As for `O=C1CC(c2ccccc2)c2c(ccc3cc(I)ccc23)O1` (stereo not drawn), the IC50 was 19.5 µM.

`Cc1ccc(C2CC(=O)Oc3ccc4cc(Br)ccc4c32)cc1F` (stereo not drawn): the IC50 worked out at 2 µM.

Consider `Cc1ccc2c3c(ccc2c1)OC(=O)CC3c1ccccc1` (stereo not drawn), for which the IC50 was 10.6 µM.

`Cc1ccc2c3c(ccc2c1)OC(=O)C[C@@H]3c1ccccc1`: the IC50 stood at 3.4 µM.

Consider `O=C1CC(c2ccc(F)cc2)c2c(ccc3cc(Br)ccc23)O1` (stereo not drawn), for which the IC50 stood at 7.9 µM.

Take `Cc1ccc2c3c(ccc2c1)OC(=O)CC3c1cccc(Br)c1` (stereo not drawn): the IC50 was 9.8 µM.

In another assay the test system is MCF7. The experiment in a line: Induction of tubulin hyperacetylation in human MCF7 cells at 100 uM by Western blot. The class given is functional, cell-based. The method, boiled down:
as §1
In the case of `Cc1ccc([C@H]2CC(=O)Oc3ccc4cc(C)ccc4c32)cc1`, the result was Active.

On to `Cc1ccc(C2CC(=O)Oc3ccc4cc(Br)ccc4c32)cc1` (stereo not drawn), for which the outcome was Active.

For the next assay, the system named is MCF7. The experiment in a line: Growth inhibition of human MCF7 cells at 500 uM by MTT assay. The class given is functional. The procedure, abridged:
(§2)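 MCF-7 cells in RPMI-1640 with 10% FBS, L-glutamine and penicillin/streptomycin at 37 °C, 5% CO2; 5000 cells/well, compound or DMSO vehicle added 24 h after seeding, then 72 h exposure.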
(Formazan colour is commonly taken as a measure of viable cells.)
For the molecule `Cc1ccc([C@@H]2CC(=O)Oc3ccc4cc(C)ccc4c32)cc1`, the Inhibition was 74%.

As for `Cc1ccc2c3c(ccc2c1)OC(=O)CC3c1cccc(C(N)=O)c1` (stereo not drawn), the Inhibition is reported as 64%.

`O=C1CC(c2ccccc2)c2c(ccc3cc(-c4ccccc4)ccc23)O1` (stereo not drawn) registered an Inhibition of 57%.

The target in the next assay is T2, NAD-dependent protein deacetylase sirtuin-2 (Homo sapiens) (UniProt Q8IXJ6).
T2 sequence (whole entry): T1 sequence (Q8IXJ6 whole entry)
The experiment in a line: Inhibition of human recombinant Sirt2 expressed in Escherichia coli BL21 at 20 uM by fluorescent deacetylase assay. The method, boiled down:
(§3)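 Full-length human Sirt2, N-terminal His6 tag, expressed in E. coli BL21 (IPTG 0.1 mM, 2 h). 60 µL reaction with fluorescent acetyl-lysine substrate ZMAL 10.5 µM, NAD+ 500 µM, inhibitor from DMSO stock, 4 h at 37 °C. Deacetylated product developed by tryptic digest; fluorescence at ex 390/em 460 nm. Inhibition calculated versus no-inhibitor control; at least duplicate.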
For the molecule `O=C1CC(c2cccnc2)c2c(ccc3ccccc23)N1` (stereo not drawn), the outcome was inactive.

Regarding `CC(=O)c1ccc2c3c(ccc2c1)OC(=O)CC3c1ccccc1` (stereo not drawn), the inhibition was found to be 24%.

In the case of `O=C1CC(c2ccccc2)c2c(ccc3cc(-c4cccc(O)c4)ccc23)O1` (stereo not drawn), the inhibition is 37.5%.

As to `O=C1CC(c2ccccc2)c2c(ccc3cc(O)ccc23)O1` (stereo not drawn), the inhibition came out at 21.8%.

`O=C1CC(c2ccc(Cl)c(Cl)c2)c2c(ccc3cc(Br)ccc23)O1` (stereo not drawn): the inhibition is 42.3%.

Regarding `O=C1CCc2c(ccc3cc(Br)ccc23)O1`, the result was inactive.

With `O=C1CC(c2ccccc2)c2c(ccc3cc(-c4cccnc4)ccc23)O1` (stereo not drawn), the inhibition is 18.4%.

Consider `O=C1CC(c2ccccc2)c2c(ccc3cc(-c4ccc(-c5ccccc5)cc4)ccc23)O1` (stereo not drawn), for which the inhibition was 20.6%.

Turning to `CC(=O)Nc1cccc(C2CC(=O)Oc3ccc4cc(C)ccc4c32)c1` (stereo not drawn), the inhibition was found to be 17.1%.

For the molecule `COc1cc(C2CC(=O)Oc3ccc4cc(Br)ccc4c32)ccc1C` (stereo not drawn), the inhibition is 6.3%.

Turning to `O=C1CC(c2ccccc2)c2c(ccc3cc(-c4ccc5ccccc5c4)ccc23)O1` (stereo not drawn), the inhibition was found to be 15.1%.

Turning to `COc1cc(C2CC(=O)Oc3ccc4cc(C)ccc4c32)ccc1C` (stereo not drawn), the inhibition came to 9.2%.

For `COc1ccccc1C1CC(=O)Oc2ccc3cc(Br)ccc3c21` (stereo not drawn), the inhibition worked out at 17.4%.

For the molecule `Cc1ccc2c3c(ccc2c1)OC(=O)CC3c1cccc(O)c1` (stereo not drawn), the inhibition was found to be 15.4%.

Regarding `CC(C)(C)c1ccc(C2CC(=O)Oc3ccc4cc(Br)ccc4c32)cc1` (stereo not drawn), the inhibition was determined as 46.8%.

As for `O=C1CC(c2ccc(Cl)cc2)c2c(ccc3cc(Br)ccc23)O1` (stereo not drawn), the inhibition turned out to be 28.5%.

Consider `Cc1ccc2c3c(ccc2c1)OC(=O)CC3c1ccc(-c2ccccc2)cc1` (stereo not drawn), for which the inhibition came out at 28.3%.

Turning to `Cc1ccc2c3c(ccc2c1)OC(=O)CC3c1ccc(Cl)cc1` (stereo not drawn), the inhibition came out at 26.7%.

Take `CC(=O)Nc1cccc(-c2ccc3c4c(ccc3c2)OC(=O)CC4c2ccccc2)c1` (stereo not drawn): the inhibition came out at 22.2%.

The subject of a further assay is MCF7. The assay can be described thus: Antiproliferative activity against human MCF7 cells by MTT assay. In kind it is functional. The method, boiled down: as §2
In turn, `Cc1ccc([C@H]2CC(=O)Oc3ccc4cc(C)ccc4c32)cc1` returned a GI50 of 84 µM.

As for `Cc1ccc(C2CC(=O)Oc3ccc4cc(C)ccc4c32)cc1` (stereo not drawn), the GI50 came out at 99 µM. This GI50 and that of the molecule before are within 1.5-fold of each other.

As for `Cc1ccc(C2CC(=O)Oc3ccc4cc(Br)ccc4c32)cc1` (stereo not drawn), the GI50 stood at 43 µM. This GI50 is about 2.3-fold lower than that of the molecule before.

In the next assay the target is T2, NAD-dependent protein deacetylase sirtuin-2 (Homo sapiens). The experiment in a line: Inhibition of human recombinant Sirt2 expressed in Escherichia coli BL21 at 100 uM by fluorescent deacetylase assay. The method, boiled down: as §3
As for `Cc1ccc([C@@H]2CC(=O)Oc3ccc4cc(C)ccc4c32)cc1`, the inhibition worked out at 35.1%.

For `Cc1ccc2c3c(ccc2c1)OC(=O)C[C@H]3c1ccccc1`, the inhibition was 41.8%.

Another assay has the same target. The assay can be described thus: Inhibition of human recombinant Sirt2 expressed in Escherichia coli BL21 at 40 uM by fluorescent deacetylase assay. The procedure, abridged:
as §3
With `N#Cc1ccc2c3c(ccc2c1)OC(=O)CC3c1ccccc1` (stereo not drawn), the inhibition turned out to be 25.9%.

With `O=C1CC(c2ccc(-c3ccccc3)cc2)c2c(ccc3ccccc23)N1` (stereo not drawn), the inhibition came out at 4.2%.

For `O=C1CC(c2ccccc2)c2c(ccc3ccccc23)N1` (stereo not drawn), the inhibition worked out at 31.5%.

Take `NC(=O)c1ccc2c3c(ccc2c1)OC(=O)CC3c1ccccc1` (stereo not drawn): the outcome was inactive.

Take `O=C1CC(c2ccccc2)c2c(ccc3ccccc23)O1` (stereo not drawn): the inhibition was 49.1%.

Consider `CCc1ccc2c3c(ccc2c1)OC(=O)CC3c1ccccc1` (stereo not drawn), for which the inhibition amounted to 25.6%.

As to `COc1ccc2ccc3c(c2c1)C(c1ccccc1)CC(=O)O3` (stereo not drawn), the outcome was inactive.

Take `O=C1CC(Cc2ccccc2)c2c(ccc3cc(Br)ccc23)O1` (stereo not drawn): the inhibition is 21.1%.

For `O=C1CC(c2ccc(F)cc2)c2c(ccc3ccccc23)N1` (stereo not drawn), the inhibition is 16.9%.

`O=C1CC(c2ccccc2)c2c(ccc3cc(-c4ccccc4)ccc23)O1` (stereo not drawn): the inhibition is 26.2%.

Consider `O=C1CC(c2ccccc2)c2c(cc(Br)c3cc(Br)ccc23)O1` (stereo not drawn), for which the inhibition worked out at 9.6%.
